Experimental data published in ChEMBL document CHEMBL3399994, “Improving both aqueous solubility and anti-cancer activity by assessing progressive lead optimization libraries” (Bioorg Med Chem Lett, 2015).
pEC50: −log10 of the molar value. In brackets after ≈: the same amount, converted by molar mass.

Key:
[1] = Solubility in pH 7.4 buffer after 18 hrs by UV spectroscopy based microSol assay; type: physicochemical; details: for solubility: buffer, pH 7.4, 18 h; for solubility at 18 h: pH 7.4 buffer, pH 7.4
[2] = Cytotoxicity against human H460/TaxR cells assessed as cell viability at 10 uM after 48 hrs by SRB assay; type: functional; details: read-out: Activity
Procedure, shortened: (§1)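 Single-concentration screen at 10 µM in normal human fibroblasts, NSCLC H460 cells and their drug-resistant H460_TaxR variant. Viability was read out by sulforhodamine B (SRB) staining and expressed relative to DMSO-treated cells, set as 100%.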

[3] = Cytotoxicity against human NHFB cells after 48 hrs by SRB assay; type: cell-based
[4] = Cytotoxicity against human H460 cells assessed as cell viability at 10 uM after 48 hrs by SRB assay; type: functional; details: NCI-H460, 48 h, read-out: Activity; procedure, shortened: as §1
[5] = Cytotoxicity against human NHFB cells assessed as cell viability at 10 uM after 48 hrs by SRB assay; type: cell-based; details: read-out: Activity; procedure, shortened: as §1
[6] = Cytotoxicity against human H460/TaxR cells after 48 hrs by SRB assay; type: functional, cell-based
[7] = Cytotoxicity against human H460 cells after 48 hrs by SRB assay; type: functional, cell-based; details: NCI-H460, 48 h

| SMILES | solubility [1] [µg/mL] | viability at 10 µM [2] [%] | pEC50 [3] | viability at 10 µM [4] [%] | viability at 48 h, 10 µM [5] [%] | pEC50 [6] | pEC50 [7] | solubility at 18 h [1] [µg/mL] |
| --- | --- | --- | --- | --- | --- | --- | --- | --- |
| CN(C)c1ccc(/C=C2/SC(=Nc3ccccc3)NC2=O)cc1 | 0.1 (≈ 0.309 µM) | 29.4 | < 4.00 | 19.8 | 68.3 | 6.01 | 6.14 |  |
| CN(C)c1ccc(/C=C2/SC(=Nc3ccc(O)cc3)NC2=O)cc1 |  | 47.9 |  | 94.4 | 96.5 |  |  | 0.01 (≈ 0.0295 µM) |
| Cc1ccccc1/N=C1\NC(=O)/C(=C\c2ccc(N(C)C)cc2)S1 |  | 41 |  | 17.6 | 86.5 |  |  | 0.27 (≈ 0.8 µM) |
| CN(C)c1ccc(/C=C2/SC(=Nc3ccccc3Cl)NC2=O)cc1 |  | 39.3 |  | 8.82 | > 100 |  |  | 0.02 (≈ 0.0559 µM) |
| O=C1N=C(Nc2ccccc2)S/C1=C/c1ccc(N2CCNCC2)cc1 | 1.68 (≈ 4.61 µM) | 89.3 | < 4.00 | > 100 | 97 | < 4.00 | < 4.00 |  |
| CCN(CC)c1ccc(/C=C2/SC(Nc3ccccc3)=NC2=O)cc1 | 0.1 (≈ 0.285 µM) | 30.1 | < 4.00 | 19.5 | 96.9 | 5.00 | 5.16 |  |
| O=C1N=C(Nc2ccccc2)S/C1=C/c1ccc(N2CCOCC2)cc1 | 0.1 (≈ 0.274 µM) | 77.5 | < 4.00 | 96.1 | 97.4 | < 4.00 | < 4.00 |  |
| CN1CCN(c2ccc(/C=C3/SC(Nc4ccccc4)=NC3=O)cc2)CC1 | 0.35 (≈ 0.925 µM) | 11.3 | 5.19 | 13.9 | 93.8 | 5.60 | 5.85 |  |
| CCN(CC)c1ccc(/C=C2/SC(Nc3ccc(O)cc3)=NC2=O)cc1 |  | 48.2 |  | 94.3 | 93.7 |  |  |  |
| O=C1N=C(Nc2ccc(O)cc2)S/C1=C/c1ccc(N2CCOCC2)cc1 |  | > 100 |  | 88.9 | 92.8 |  |  | 0.19 (≈ 0.498 µM) |
| CN1CCN(c2ccc(/C=C3/SC(Nc4ccc(O)cc4)=NC3=O)cc2)CC1 |  | > 100 |  | > 100 | 94.3 |  |  | 0.01 (≈ 0.0253 µM) |
| O=C1N=C(Nc2ccc(O)cc2)S/C1=C/c1ccc(N2CCNCC2)cc1 |  | 85.5 |  | 83.9 | 98.9 |  |  | 13.9 (≈ 36.5 µM) |
| CCN(CC)c1ccc(/C=C2/SC(Nc3ccccc3Cl)=NC2=O)cc1 |  | 29.5 |  | 25.1 | 85 |  |  | 0.01 (≈ 0.0259 µM) |
| O=C1N=C(Nc2ccccc2Cl)S/C1=C/c1ccc(N2CCOCC2)cc1 |  | 41.4 |  | 48.2 | 94.2 |  |  | 0.05 (≈ 0.125 µM) |
| CN1CCN(c2ccc(/C=C3/SC(Nc4ccccc4Cl)=NC3=O)cc2)CC1 |  | 52.7 |  | 98.2 | 96 |  |  | 0.43 (≈ 1.04 µM) |
| O=C1N=C(Nc2ccccc2Cl)S/C1=C/c1ccc(N2CCNCC2)cc1 |  | 77.4 |  | 98.1 | 99.3 |  |  | 0.14 (≈ 0.351 µM) |
| CN(C)c1ccc(/C=C2/SC(Nc3ccc(Oc4ccccc4)cc3)=NC2=O)cc1 |  | 88.2 |  | > 100 | 100 |  |  | 0.01 (≈ 0.0241 µM) |
| CCN(CC)c1ccc(/C=C2/SC(Nc3ccc(Oc4ccccc4)cc3)=NC2=O)cc1 |  | 64.6 |  | > 100 | > 100 |  |  |  |
| O=C1N=C(Nc2ccc(Oc3ccccc3)cc2)S/C1=C/c1ccc(N2CCOCC2)cc1 |  | 46.8 |  | 72.6 | 98 |  |  | 0.1 (≈ 0.219 µM) |

| SMILES | solubility [1] [µg/mL] | viability at 10 µM [2] [%] | pEC50 [3] | viability at 10 µM [4] [%] | viability at 48 h, 10 µM [5] [%] | pEC50 [6] | pEC50 [7] | solubility at 18 h [1] [µg/mL] |
| --- | --- | --- | --- | --- | --- | --- | --- | --- |
| CN1CCN(c2ccc(/C=C3/SC(Nc4ccc(Oc5ccccc5)cc4)=NC3=O)cc2)CC1 |  | 49.8 |  | 46.7 | 90.9 |  |  | 0.1 (≈ 0.212 µM) |
| O=C1N=C(Nc2ccc(Oc3ccccc3)cc2)S/C1=C/c1ccc(N2CCNCC2)cc1 |  | 45.4 |  | 49.3 | 82.9 |  |  | 0.1 (≈ 0.219 µM) |
| CCN(CC)c1ccc(/C=C2/SC(Nc3ccccc3C)=NC2=O)cc1 |  | 24.6 |  | 8.3 | 80.6 |  |  | 0.2 (≈ 0.547 µM) |
| Cc1ccccc1NC1=NC(=O)/C(=C\c2ccc(N3CCOCC3)cc2)S1 |  | 70.2 |  | 43.8 | 80.8 |  |  | 0.78 (≈ 2.06 µM) |
| Cc1ccccc1NC1=NC(=O)/C(=C\c2ccc(N3CCN(C)CC3)cc2)S1 |  | 34.3 |  | 88.6 | 80.2 |  |  | 0.89 (≈ 2.27 µM) |
| Cc1ccccc1NC1=NC(=O)/C(=C\c2ccc(N3CCNCC3)cc2)S1 |  | 50.1 |  | 65.1 | 62.8 |  |  | 3.83 (≈ 10.1 µM) |
| CN(C)c1ccc(/C=C2/SC(N(c3ccccc3)c3ccccc3)=NC2=O)cc1 |  |  | < 4.00 |  |  | < 4.00 | < 4.00 |  |
| CCN(CC)c1ccc(/C=C2/SC(N(c3ccccc3)c3ccccc3)=NC2=O)cc1 | 0.01 (≈ 0.0234 µM) |  | < 4.00 |  |  | < 4.00 | < 4.00 |  |
| O=C1N=C(N(c2ccccc2)c2ccccc2)S/C1=C/c1ccc(N2CCOCC2)cc1 | 0.01 (≈ 0.0226 µM) |  | < 4.00 |  |  | < 4.00 | < 4.00 |  |
| CN1CCN(c2ccc(/C=C3/SC(N(c4ccccc4)c4ccccc4)=NC3=O)cc2)CC1 | 0.11 (≈ 0.242 µM) |  | < 4.00 |  |  | < 4.00 | < 4.00 |  |
| O=C1N=C(N(c2ccccc2)c2ccccc2)S/C1=C/c1ccc(N2CCNCC2)cc1 | 0.15 (≈ 0.34 µM) |  | < 4.00 |  |  | < 4.00 | < 4.00 |  |
| CN(C)c1ccc(/C=C2/SC(N(C)c3ccccc3)=NC2=O)cc1 | 0.5 (≈ 1.48 µM) |  | < 4.00 |  |  | 6.80 | 7.10 |  |
| CCN(CC)c1ccc(/C=C2/SC(N(C)c3ccccc3)=NC2=O)cc1 | 0.01 (≈ 0.0274 µM) |  | < 4.00 |  |  | 6.37 | 6.55 |  |
| CN(C1=NC(=O)/C(=C\c2ccc(N3CCOCC3)cc2)S1)c1ccccc1 | 5.06 (≈ 13.3 µM) |  | < 4.00 |  |  | 5.54 | 5.05 |  |
| CN1CCN(c2ccc(/C=C3/SC(N(C)c4ccccc4)=NC3=O)cc2)CC1 | 18.91 (≈ 48.2 µM) |  | < 4.00 |  |  | < 4.00 | < 4.00 |  |
| CN(C1=NC(=O)/C(=C\c2ccc(N3CCNCC3)cc2)S1)c1ccccc1 | 3.89 (≈ 10.3 µM) |  | < 4.00 |  |  | < 4.00 | < 4.00 |  |
| CCCSc1ccc2nc(NC(=O)OC)[nH]c2c1 [ALBENDAZOLE] |  |  |  |  |  |  |  | 2.3 (≈ 8.67 µM) |
| NC(=O)N1c2ccccc2C=Cc2ccccc21 [CARBAMAZEPINE] | 22 (≈ 93.1 µM) |  |  |  |  |  |  |  |
| CNC(=C[N+](=O)[O-])NCCSCc1ccc(CN(C)C)o1 [RANITIDINE] | 33.7 (≈ 107 µM) |  |  |  |  |  |  |  |
